From ChEMBL document CHEMBL5214993, “Fragment Optimization of Reversible Binding to the Switch II Pocket on KRAS Leads to a Potent, In Vivo Active KRASG12C Inhibitor” (J Med Chem, 2022)
pEC50, pIC50, pKd, pKi: −log10 of the molar value. Activity calls are given as the source filed them. The rule behind the calls is not given here.

Legend:
[1] = Binding affinity to KRAS G12V/S39C-BIT mutant (unknown origin) assessed as dissociation constant by HSQC NMR spectroscopy analysis; design: species or system Homo sapiens
GTPase KRas [2] = biological target: GTPase KRas (Homo sapiens, UniProt P01116, G12D); assay: Binding affinity to KRAS G12D mutant (unknown origin) assessed as dissociation constant by HSQC NMR spectroscopy analysis
Sequence of GTPase KRas (Homo sapiens, UniProt P01116, G12D) (P01116 whole entry G12D): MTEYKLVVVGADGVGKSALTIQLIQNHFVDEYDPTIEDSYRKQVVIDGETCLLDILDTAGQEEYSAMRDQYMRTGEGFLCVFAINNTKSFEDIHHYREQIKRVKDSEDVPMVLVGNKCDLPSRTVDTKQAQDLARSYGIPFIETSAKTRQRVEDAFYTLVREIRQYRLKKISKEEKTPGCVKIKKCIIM

GTPase KRas [3] = biological target: GTPase KRas (Homo sapiens, UniProt P01116, G12V); assay: Binding affinity to KRAS G12V mutant (unknown origin) assessed as dissociation constant by HSQC NMR spectroscopy analysis
Sequence of GTPase KRas (Homo sapiens, UniProt P01116, G12V) (P01116 whole entry G12V): as the sequence (P01116 whole entry G12D) above, with D12V counted along it
Procedure, shortened: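 KD was fitted from chemical shift perturbations and reported as mean ± SD. Reported as <10 μM when shifts were near saturation at the first point, >2000 μM when dose-responsive but unfittable, and >10,000 μM when there were no shifts at 500 μM.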

cells = conditions: Homo sapiens, GP2d, 120 h
LS-513 = assay: cells; conditions: Homo sapiens, LS-513, 120 h
NCI-H358 [4] = assay: Antiproliferative activity against human NCI-H358 cells harboring KRAS G12C mutant incubated for 3 days by celltiter glo luminescent assay; assay type: functional, cell-based; conditions: NCI-H358, 72 h
NCI-H358 [5] = assay: Antitumor activity against human NCI-H358 cells xenografted in NOG mouse model assessed as induction of apoptosis at 40 mg/kg, ip administered for 3 days and measured at 6 hrs post last dose; assay type: functional, organism-based; conditions: time 3.0 day
Procedure, shortened: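 Female NOG mice, 7–8 weeks old, bearing subcutaneous NCI-H358 tumors (5 million cells in Matrigel, right flank), randomized at mean 180 mm3, n = 5 per group and time point. […] Tumors frozen 6 h after last dose; cleaved caspase 3 measured in tumor lysates.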

[6] = Toxicity in NOG mouse assessed as change in body weight at 40 to 80 mg/kg, ip; assay type: organism-based; conditions: in vivo, dose 40-80 mg/kg
Procedure, shortened: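 Female NOG mice with subcutaneous NCI-H358 xenografts, randomized at mean 160 mm3 into groups of n = 8. Dosed ip 40 mg/kg once weekly or 40 mg/kg on 2 consecutive days weekly, in 25% HP-γ-CD at 10 mL/kg, with a vehicle control group. Body weight recorded daily.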

GTPase KRas [7] = biological target: GTPase KRas (Homo sapiens, UniProt P01116, G12C)
Sequence of GTPase KRas (Homo sapiens, UniProt P01116, G12C) (P01116 whole entry G12C): as the sequence (P01116 whole entry G12D) above, with D12C counted along it

SOS1-KRAS = SOS1-KRAS (Homo sapiens, UniProt P01116, G12C)
Sequence of SOS1-KRAS (P01116 whole entry G12C, looked up): as the sequence (P01116 whole entry G12D) above, with D12C counted along it

[8] = test system: GTPase KRas (Homo sapiens), P01116 [G12C]
Sequence of GTPase KRas (Homo sapiens), P01116 [G12C] (P01116 whole entry G12C): as the sequence (P01116 whole entry G12D) above, with D12C counted along it

NCI-H358 [9] = assay: Antiproliferative activity against human NCI-H358; assay type: functional, cell-based

N#Cc1csc2c1CCCC2
pKd [1]: < 2.70

C[C@]1(c2nc(-c3cccc(N)c3)no2)CCCc2sc(N)c(C#N)c21
pKd (GTPase KRas [2]): < 2.70
pKd (GTPase KRas [3]): > 5.00

CC1(C(=O)Nc2ccccc2)CCCc2sc(N)c(C#N)c21 (stereo not given)
pKd (GTPase KRas [3]): 2.93

C=CC(=O)N1CCN(c2cc(-c3noc([C@@]4(C)CCCc5sc(N)c(C#N)c54)n3)nc(N3CCN(C)C[C@@H]3C)c2)CC1
pEC50 (cells): < 5.40
pEC50 (LS-513): < 5.40
pEC50 (NCI-H358 [4]): 7.59
Activity (NCI-H358 [5]): Active
Activity [6]: Toxic

CC1CCCc2sc(N)c(C#N)c21 (stereo not given)
pKd [1]: 4.68

CCc1c(C)sc(N)c1C#N
pKd [1]: 3.84

N#Cc1c(N)sc2c1CCCCC2
pKd [1]: 3.79

C=CC(=O)Nc1cccc(-c2noc([C@@]3(C)CCCc4sc(N)c(C#N)c43)n2)c1
pKi (GTPase KRas [7]): 5.07
pIC50 (SOS1-KRAS): < 5.00
Kinact [8]: 1.1 h⁻¹

COC(=O)c1c(N)sc2c1CCCC2
pKd [1]: < 2.00

N#Cc1c(N)sc2c1CCCC2
pKd [1]: 3.94

C=CC(=O)Nc1ccc(-c2noc([C@@]3(C)CCCc4sc(N)c(C#N)c43)n2)cc1
pKi (GTPase KRas [7]): 4.62
pIC50 (SOS1-KRAS): < 5.00
Kinact [8]: 0.7 h⁻¹

N#Cc1ccsc1N
pKd [1]: < 2.00

CNC(=O)C1(C)CCCc2sc(N)c(C#N)c21 (stereo not given)
pKd (GTPase KRas [3]): < 2.70

N#Cc1c(N)sc2c1CCC2
pKd [1]: 3.71

CC1(C)CCCc2sc(N)c(C#N)c21
pKd (GTPase KRas [3]): 4.82
pKd [1]: > 5.00

N#Cc1c(N)sc2ccccc12
pKd [1]: 3.53

CC1(C(=O)O)CCCc2sc(N)c(C#N)c21 (stereo not given)
pKd (GTPase KRas [3]): 2.94

Oc1cccc(F)c1-c1ncccc1F
pKd [1]: < 2.00

C[C@]1(c2nc(-c3ccc(N)cc3)no2)CCCc2sc(N)c(C#N)c21
pKd (GTPase KRas [2]): < 2.70
pKd (GTPase KRas [3]): > 5.00

N#Cc1c(N)sc2c1C(C(=O)Nc1ccccc1)CCC2 (stereo not given)
pKd (GTPase KRas [3]): 2.90

Cc1noc(C2(C)CCCc3sc(N)c(C#N)c32)n1 (stereo not given)
pKd (GTPase KRas [3]): 4.70

Nc1nc2c(C(F)(F)F)cccc2s1
pKd [1]: 2.91

CN(C)c1cccc2cccc(Cl)c12
pKd [1]: < 2.00

Nc1nc2c(s1)CCCC2
pKd [1]: 3.15

C=CC(=O)N1CCN(c2nc(=O)n(-c3c(C)ccnc3C(C)C)c3nc(-c4c(O)cccc4F)c(F)cc23)[C@@H](C)C1 [SOTORASIB]
pEC50 (NCI-H358 [4]): 8.19
pEC50 (NCI-H358 [9]): 8.22

C=CC(=O)N1CCN(c2cccc(-c3noc([C@@]4(C)CCCc5sc(N)c(C#N)c54)n3)c2)CC1
pKi (GTPase KRas [7]): 5.12
pIC50 (SOS1-KRAS): 5.48
Kinact [8]: 0.3 h⁻¹
